Reference: ChEMBL document CHEMBL1127577, “Identification of tricyclic analogs related to ellagic acid as potent/selective tyrosine protein kinase inhibitors” (J Med Chem, 1994)
Where “and” joins values, the source holds several entries; their conditions need not be identical. Identical values can stand only once.

Assays:
[1] = molecular target: Proto-oncogene tyrosine-protein kinase Src (Homo sapiens, UniProt P12931); experiment: Tested for in vitro inhibitory activity against tyrosine protein kinase pp60 c-src
Proto-oncogene tyrosine-protein kinase Src, sequence (P12931 2-536 limits assumed): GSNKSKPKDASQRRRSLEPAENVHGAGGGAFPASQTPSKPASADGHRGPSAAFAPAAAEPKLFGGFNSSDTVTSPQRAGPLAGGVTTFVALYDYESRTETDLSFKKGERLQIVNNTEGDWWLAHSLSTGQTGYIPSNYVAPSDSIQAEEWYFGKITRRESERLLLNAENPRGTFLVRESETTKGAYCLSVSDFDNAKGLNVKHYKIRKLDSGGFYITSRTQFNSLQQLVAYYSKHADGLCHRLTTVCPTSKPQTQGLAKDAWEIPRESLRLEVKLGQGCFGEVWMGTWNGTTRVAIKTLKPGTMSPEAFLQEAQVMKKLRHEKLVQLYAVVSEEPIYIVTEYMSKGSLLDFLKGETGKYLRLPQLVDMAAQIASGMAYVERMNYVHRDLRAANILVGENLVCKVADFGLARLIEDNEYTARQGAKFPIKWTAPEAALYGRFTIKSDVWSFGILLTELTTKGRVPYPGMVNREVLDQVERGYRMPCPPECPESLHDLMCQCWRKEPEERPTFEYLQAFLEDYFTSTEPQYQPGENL
In short: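 pp60c-src purified from human platelet membrane vesicles by anti-src immunoaffinity chromatography. Reaction stopped after 45 min with 5% phosphoric acid; nitrocellulose filter capture. Six inhibitor concentrations in triplicate; IC50 from mean of ≥2 determinations.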

[2] = molecular target: cAMP-dependent protein kinase (PKA) (Homo sapiens, UniProt P22694+P17612+P22612); experiment: In vitro inhibitory activity against protein kinase A; assay type: protein assay, unidentified
In short: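 PKA catalytic subunit, 0.8 unit/assay, with Kemptide (LRRASLG) at 10 µg/mL. Buffers and procedure as for the src assay: 50 mM HEPES pH 7.4, 0.015% Brij 35, 0.1 mM EDTA, [γ-32P]ATP transfer, phosphoric acid stop, filter capture. Six inhibitor concentrations in triplicate; IC50 from mean of ≥2 determinations.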

[3] = Reaction rate parameter value for phosphate with transfer with respect to ATP
In short: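 Platelet pp60c-src, same peptide-phosphorylation assay run at four ATP levels (5, 50, 400 µM, 2 mM), six inhibitor concentrations in triplicate at each. Apparent KM and Vmax shifts used to pick an inhibition model; data fitted for KM, Vmax and KI, with fit quality given as RMS. Values from a representative experiment with substrate-only controls.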

IC50 [1]	IC50 [2]	Ki [3]	Km [3]	SMILES
8 µM	108 µM			Oc1cc2c3cc(O)c(O)cc3n(Cc3cccnc3)c2cc1O
12 µM	168 µM			O=[N+]([O-])c1ccc(S(=O)(=O)n2c3cc(O)c(O)cc3c3ccc(O)c(O)c32)cc1
2 µM	51 µM			O=c1c2cc(O)c(O)cc2c2cc(O)c(O)cc2n1Cc1ccc(S(=O)(=O)c2ccccc2)cc1
0.9 µM	92 µM			Oc1cc2nc(O)c3c(O)c(O)ccc3c2cc1O
7.2 µM	634 µM			O=c1c2c(O)c(O)ccc2c2cc(O)c(O)cc2n1Cc1ccc(S(=O)(=O)c2ccccc2)cc1
9 µM	4 µM			CS(=O)(=O)c1ccc(C(=O)n2c3cc(O)c(O)cc3c3c(Br)cc(O)c(O)c32)cc1
0.5 µM	1 µM			O=C(c1ccc2ccccc2c1)n1c2cc(O)c(O)cc2c2ccc(O)c(O)c21
0.6 µM	3.2 µM			O=C(c1ccc(-c2ccccc2)cc1)n1c2cc(O)c(O)cc2c2ccc(O)c(O)c21
0.9 µM	6.6 µM			N#Cc1ccc(Cn2c3cc(O)c(O)cc3c3c(Br)cc(O)c(O)c32)cc1
0.9 µM	435 µM			Oc1cc2c3ccc(O)c(O)c3n(Cc3c(Cl)cccc3Cl)c2cc1O
0.4 µM	40 µM			CS(=O)(=O)c1ccc(C(=O)n2c3cc(O)c(O)cc3c3ccc(O)c(O)c32)cc1
0.9 µM	8.4 µM			O=c1c2cc(O)c(O)cc2c2cc(O)c(O)cc2n1Cc1ccc([N+](=O)[O-])cc1
0.6 µM	317 µM			O=S(=O)(c1ccccc1)c1ccc(Cn2c3cc(O)c(O)cc3c3ccc(O)c(O)c32)cc1
15 µM	250 µM			O=S(=O)(c1ccccc1)n1c2cc(O)c(O)cc2c2ccc(O)c(O)c21
3.4 µM	374 µM			Oc1cc2c3ccc(O)c(O)c3n(Cc3ccc(Br)cc3)c2cc1O
0.4 µM	275 µM			N#Cc1ccc(Cn2c3cc(O)c(O)cc3c3ccc(O)c(O)c32)cc1
1 µM	> 800 µM			Oc1cc2nc(O)c3cc(O)c(O)cc3c2cc1O
4 µM	415 µM			O=C(c1ccccc1)n1c2cc(O)c(O)cc2c2cc(O)c(O)cc21
0.7 µM	50 µM			CC(C)(C)c1ccc(C(=O)n2c3cc(O)c(O)cc3c3ccc(O)c(O)c32)cc1
1.4 µM	4.2 µM			O=C(c1ccc(Br)cc1)n1c2cc(O)c(O)cc2c2ccc(O)c(O)c21
7.7 µM	223 µM			O=S(=O)(c1cc(Cl)ccc1Cl)n1c2cc(O)c(O)cc2c2ccc(O)c(O)c21
2 µM	210 µM			Oc1cc2c3ccc(O)c(O)c3n(Cc3ccccc3)c2cc1O
14 µM	78 µM			O=S(=O)(Cc1ccccc1)n1c2cc(O)c(O)cc2c2ccc(O)c(O)c21

IC50 [1]	IC50 [2]	Ki [3]	Km [3]	SMILES
0.7 µM	10 µM			O=C(c1ccc(C(F)(F)F)cc1)n1c2cc(O)c(O)cc2c2ccc(O)c(O)c21
0.6 µM	1.5 µM			O=C(c1cccc([N+](=O)[O-])c1)n1c2cc(O)c(O)cc2c2ccc(O)c(O)c21
1.3 µM	20 µM			O=c1c2cc(O)c(O)cc2c2cc(O)c(O)cc2n1Cc1ccc(Cl)c(Cl)c1
0.8 µM	47 µM			Oc1cc2[nH]c3c(O)c(O)ccc3c2cc1O
0.6 µM	17 µM			Oc1cc2[nH]c3c(O)c(O)cc(Br)c3c2cc1O
24 µM	> 600 µM			O=S(=O)(c1ccccc1)n1c2cc(O)c(O)cc2c2cc(O)c(O)cc21
11 µM	541 µM			CCn1c(=O)c2c(O)c(O)ccc2c2cc(O)c(O)cc21
0.9 µM	240 µM			O=C(c1ccccc1)n1c2cc(O)c(O)cc2c2ccc(O)c(O)c21
1.5 µM	58 µM	1.06 µM and 0.53 µM	68.1 µM and 29.2 µM	Oc1cc2[nH]c3cc(O)c(O)cc3c2cc1O
7 µM	115 µM			Oc1cc2c3cc(O)c(O)cc3n(Cc3ccccc3)c2cc1O
21 µM	284 µM			O=c1c2c(O)c(O)ccc2c2cc(O)c(O)cc2n1Cc1ccccc1
2 µM	7 µM			O=C(c1ccc(C(F)(F)F)cc1)n1c2cc(O)c(O)cc2c2c(Br)cc(O)c(O)c21
0.5 µM	0.5 µM			Oc1cc2c3ccc(O)c(O)c3n(CCCc3ccccc3)c2cc1O
61 µM	309 µM			O=c1c2c(O)c(O)ccc2c2cc(O)c(O)cc2n1Cc1ccc([N+](=O)[O-])cc1
197 µM	410 µM			O=c1c2c(O)c(O)ccc2c2cc(O)c(O)cc2n1Cc1ccc(Cl)c(Cl)c1
5.4 µM	390 µM			O=c1c2cc(O)c(O)cc2c2cc(O)c(O)cc2n1Cc1ccccc1
9 µM	50 µM			Oc1cc2c3ccc(O)c(O)c3n(Cc3ccc(C(F)(F)F)cc3)c2cc1O
0.4 µM	2.3 µM			O=C(CCc1ccccc1)n1c2cc(O)c(O)cc2c2ccc(O)c(O)c21
4.1 µM	> 2000 µM			CCn1c(=O)c2cc(O)c(O)cc2c2cc(O)c(O)cc21
12 µM	40 µM			CC(C)(C)c1ccc(C(=O)n2c3cc(O)c(O)cc3c3c(Br)cc(O)c(O)c32)cc1
1.7 µM	23 µM			Cc1cccc(Cn2c3cc(O)c(O)cc3c3ccc(O)c(O)c32)c1
0.3 µM	0.6 µM			O=c1oc2c(O)c(O)cc3c(=O)oc4c(O)c(O)cc1c4c23 [ELLAGIC ACID]
